From publication PMC4042847 (Journal of the American Chemical Society, 2013)

Key:
SHV-1 β-lactamase = SHV-1 β-lactamase (Klebsiella pneumoniae, UniProt P0AD64); test: Steady-state inhibition kinetics with nitrocefin as indicator substrate; type: biochemical; details: for kobs react 30min: after a 30 min incubation of 1:90 enzyme:inhibitor ratio; for tn (24h): inhibitor:enzyme ratio decreasing activity by 95% after 24 h incubation
ADC-7 β-lactamase = test: IC50, turnover number and timed inactivation with nitrocefin; type: biochemical
Summary of the method: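 Enzyme in 10 mM phosphate-buffered saline, pH 7.4, read by diode-array spectrophotometry with nitrocefin (Δε482 = 17,400 M−1cm−1) at 100 μM. IC50: initial velocities after 5 min enzyme–inhibitor pre-incubation. tn: 24 h incubation with increasing inhibitor, then residual activity assayed. Timed inactivation: I:E ratio set from tn; steady-state velocities at set time points over 45 min.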

PDC-3 β-lactamase = PDC-3 β-lactamase (Pseudomonas aeruginosa, UniProt P24735, T105A); test: IC50 and turnover number with nitrocefin; type: biochemical
OXA-24 β-lactamase = OXA-24 β-lactamase (Acinetobacter baumannii, UniProt Q8RLA6); test: IC50 and turnover number with nitrocefin; type: biochemical
[1] = Spontaneous hydrolysis followed by UV difference spectroscopy; type: physicochemical; details: 3.5 μM in 10 mM PBS, pH 7.4
TEM-2 β-lactamase = details: cited from earlier work

Row | Molecule | IC50 higher than clavulanate (SHV-1 β-lactamase; SHV-1) [fold] | IC50 higher than tazobactam (SHV-1 β-lactamase; SHV-1) [fold] | Ki greater than tazobactam and clavulanate (SHV-1 β-lactamase; SHV-1) | kobs react lower than clavulanate (SHV-1 β-lactamase; SHV-1) | kobs react lower than tazobactam (SHV-1 β-lactamase; SHV-1) [fold] | Ki (SHV-1 β-lactamase; SHV-1, Kiapp corrected for nitrocefin affinity (Km = 20 μM)) [µM] | IC50 (SHV-1 β-lactamase; SHV-1, NCF 100 μM, 5 min pre-incubation of enzyme with inhibitor) [µM] | kobs react 30min (SHV-1 β-lactamase; SHV-1) [s⁻¹] | tn (24h) (SHV-1 β-lactamase; SHV-1) | inactivation of SHV-1 in timed inactivation (SHV-1 β-lactamase; […] nM SHV-1 with 980 nM DCM-1-10 (I:E = 7:1), within 45 min) [%] | timed inactivation of ADC-7 in words (ADC-7 β-lactamase; 100 nM ADC-7 with 4.5 μM DCM-1-10, I:E of 45:1) | IC50 (ADC-7 β-lactamase; ADC-7) [µM] | IC50 in words (ADC-7 β-lactamase; ADC-7) | IC50 (PDC-3 β-lactamase) [µM] | IC50 in words (PDC-3 β-lactamase) | IC50 (OXA-24 β-lactamase) [µM] | spontaneous rate of hydrolysis [1] [µM/s] | pseudo first order rate constant of spontaneous hydrolysis ([1]; absorbance at 228 nm) [s⁻¹] | inhibition of TEM-2 β-lactamase in words (TEM-2 β-lactamase) | KI (SHV-1 β-lactamase; SHV-1, from fit of kobs versus inhibitor concentration) [µM]
1 | 7-(tert-butoxycarbonyl)methylidenecephalosporin sulfone [DCM-1-10] | 4 | 27 | about 166 fold | at least 333 fold | 67 | > 20 | 0.8 ± 0.1 | 0.0006 ± 0.0001 | 7 | 95 | rapid compared to SHV-1 | 0.13 ± 0.01 | submicromolar | 0.74 ± 0.08 | submicromolar | > 100 | 0.0002 | 3e-05 | potent and specific inhibition | 
2 | O=C(O)[C@H]1/C(=C/CO)O[C@@H]2CC(=O)N21 [Clavulanate, clavulanic acid, reference compound] |  |  |  |  |  |  |  | > 0.2 | 40 |  |  |  |  |  |  |  |  |  |  | 2.6 ± 0.3
3 | C[C@]1(Cn2ccnn2)[C@H](C(=O)O)N2C(=O)C[C@H]2S1(=O)=O [Tazobactam, tazobactam, reference compound] |  |  |  |  |  |  |  | 0.040 ± 0.001 | 5 |  |  |  |  |  |  |  |  |  |  | 
